Experimental data as given in ChEMBL document CHEMBL1142947, “Gallium(III) and iron(III) complexes of alpha-N-heterocyclic thiosemicarbazones: synthesis, characterization, cytotoxicity, and interaction with ribonucleotide reductase” (J Med Chem, 2007).

Tests used:
41M = test: Cytotoxicity against human 41M cells after 96 hrs by MTT assay; format: cell-based
Method in brief: (§1)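 Adherent cells grown in MEM with 10% heat-inactivated FBS, 1 mM sodium pyruvate, 4 mM L-glutamine and nonessential amino acids at 37 °C, 5% CO2. Seeded at 4 × 10^3 cells/well and preincubated 24 h. Exposed 96 h to DMSO stocks serially diluted in medium (DMSO ≤0.5%). MTT added for 4 h, formazan dissolved in DMSO, read at 550 nm (ref 690 nm). IC50 interpolated from T/C curves; ≥3 independent experiments, six cultures per concentration.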

[1] = Cytotoxicity against human SKBR3 cells after 96 hrs by MTT assay; format: cell-based; settings: SK-BR-3, 96 h; method in brief: as §1
[2] = biological target: T1, Ribonucleoside-diphosphate reductase subunit M2 (Mus musculus) (UniProt P11157); test: Effect on mouse ribonucleotide reductase R2 protein measured by tyrosyl radical concentration in anaerobic condition at 3 mM, 298 K after 1 min
T1 sequence (whole entry): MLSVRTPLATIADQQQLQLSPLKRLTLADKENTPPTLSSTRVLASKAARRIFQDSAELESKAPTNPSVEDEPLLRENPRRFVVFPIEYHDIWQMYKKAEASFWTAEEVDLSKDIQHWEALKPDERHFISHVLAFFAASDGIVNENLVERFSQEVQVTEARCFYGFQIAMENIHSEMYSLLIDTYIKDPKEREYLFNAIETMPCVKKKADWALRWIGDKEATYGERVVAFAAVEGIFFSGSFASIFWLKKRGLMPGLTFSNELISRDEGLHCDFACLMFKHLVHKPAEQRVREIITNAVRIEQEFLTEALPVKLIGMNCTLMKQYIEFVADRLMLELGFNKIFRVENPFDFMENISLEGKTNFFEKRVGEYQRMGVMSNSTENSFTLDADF
Method in brief: (§2)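 Run in an anaerobic tent with argon-bubbled, vacuum-degassed buffer (50 mM Tris/HCl pH 7.6, 100 mM KCl) and solutions. Protein degassed and diluted to a final 30 µM R2 monomer with 30 µM compound (from 3 mM stocks), 1% DMSO and 1 mM DTT freshly prepared. Incubated at 298 K for 1, 15 and 1005 min total; tyrosyl radical measured by EPR at 77 K.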

[3] = biological target: T1, Ribonucleoside-diphosphate reductase subunit M2 (Mus musculus); test: Effect on mouse ribonucleotide reductase R2 protein measured by tyrosyl radical concentration in aerobic condition at 30-33 µM, 298 K after 15 mins
[4] = biological target: T1, Ribonucleoside-diphosphate reductase subunit M2 (Mus musculus); test: Effect on mouse ribonucleotide reductase R2 protein measured by tyrosyl radical concentration in anaerobic condition at 3 mM, 298 K after 1005 mins; method in brief: as §2
[5] = biological target: T1, Ribonucleoside-diphosphate reductase subunit M2 (Mus musculus); test: Effect on mouse ribonucleotide reductase R2 protein measured by tyrosyl radical concentration in aerobic condition at 3 mM, 298 K after 1 min
Method in brief: (§3)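 Reconstituted purified mouse R2 diluted to 30 µM monomer in 50 mM Tris/HCl pH 7.6, 100 mM KCl. Compound added from 3 mM stock (DMSO, or water for nitrates) to a final 30–33 µM (1:1 with monomer), about 1% DMSO, plus 1 mM DTT, under air at 298 K. Samples frozen in liquid nitrogen after each incubation; tyrosyl radical quantified by X-band EPR at 40 K.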

[6] = biological target: T1, Ribonucleoside-diphosphate reductase subunit M2 (Mus musculus); test: Effect on mouse ribonucleotide reductase R2 protein measured by tyrosyl radical concentration in anaerobic condition at 3 mM, 298 K after 15 mins; method in brief: as §2
[7] = biological target: T1, Ribonucleoside-diphosphate reductase subunit M2 (Mus musculus); test: Effect on mouse ribonucleotide reductase R2 protein measured by tyrosyl radical concentration in aerobic condition at 3 mM, 298 K after 1005 mins; method in brief: as §3

SMILES	IC50 (41M) [nM]	IC50 [1] [nM]	Activity [2] [µM]	Activity [3] [µM]	Activity [4] [µM]	Activity [5] [µM]	Activity [6] [µM]	Activity [7] [µM]
C/C(=N\NC(=S)N1CCCCC1)c1cnccn1	0.41	2.2						
C/C(=N\NC(=S)N1CCCC1)c1cnccn1	1.1	5						
C/C(=N\NC(=S)N(C)C)c1cnccn1	0.073	1.4						
C/C(=N\NC(=S)N1CCCC1)c1ccccn1	0.36	3.1						
C/C(=N\NC(=S)N(C)C)c1ccccn1	0.22	2.7	8.5	7	0	17.2	0	0.5
